Assay results reported in ChEMBL document CHEMBL3580554, “Design, synthesis, and anticonvulsant activity of new hybrid compounds derived from 2-(2,5-dioxopyrrolidin-1-yl)propanamides and 2-(2,5-dioxopyrrolidin-1-yl)butanamides” (J Med Chem, 2015).

Tests used:
Mus musculus [1] = assay: Anticonvulsant activity in Swiss mouse assessed as protection against seizures at 300 mg/kg, ip dosed 0.25 hrs before initiation of maximal electroconvulsions by maximal electroshock test; assay type: functional
Summary of the method: (§1)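 Mice were dosed i.p. at a fixed 300 or 100 mg/kg (6 Hz: 100 mg/kg only). Protection was then scored against MES, sc PTZ or 6 Hz seizures at pretreatment times of 0.25, 0.5, 1 and 2 h. Groups were four mice, scored as number protected / number tested. This also gives the time course and time of peak effect.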

Mus musculus [2] = assay: Anticonvulsant activity in Swiss mouse assessed as protection against seizures at 300 mg/kg, ip dosed 0.5 hrs before initiation of maximal electroconvulsions by maximal electroshock test; assay type: functional; summary of the method: as §1
Mus musculus [3] = assay: Anticonvulsant activity in Swiss mouse assessed as protection against seizures at 300 mg/kg, ip dosed 1 hr before initiation of maximal electroconvulsions by maximal electroshock test; assay type: functional; summary of the method: as §1
Mus musculus [4] = assay: Anticonvulsant activity in Swiss mouse assessed as protection against seizures at 300 mg/kg, ip dosed 2 hrs before initiation of maximal electroconvulsions by maximal electroshock test; assay type: functional; summary of the method: as §1
Mus musculus [5] = assay: Anticonvulsant activity in Swiss mouse assessed as protection against seizures at 100 mg/kg, ip dosed 0.25 hrs before initiation of maximal electroconvulsions by maximal electroshock test; assay type: functional; summary of the method: as §1
Mus musculus [6] = assay: Anticonvulsant activity in Swiss mouse assessed as protection against seizures at 100 mg/kg, ip dosed 0.5 hrs before initiation of maximal electroconvulsions by maximal electroshock test; assay type: functional; summary of the method: as §1
Mus musculus [7] = assay: Anticonvulsant activity in Swiss mouse assessed as protection against seizures at 100 mg/kg, ip dosed 1 hr before initiation of maximal electroconvulsions by maximal electroshock test; assay type: functional; summary of the method: as §1
Mus musculus [8] = assay: Anticonvulsant activity in Swiss mouse assessed as protection against seizures at 100 mg/kg, ip dosed 2 hrs before initiation of maximal electroconvulsions by maximal electroshock test; assay type: functional; summary of the method: as §1
Mus musculus [9] = assay: Anticonvulsant activity in Swiss mouse assessed as protection against seizures at 300 mg/kg, ip dosed 0.25 hrs before pentylenetetrazole challenge by subcutaneous pentylenetetrazole seizure test; assay type: functional; summary of the method: as §1
Mus musculus [10] = assay: Anticonvulsant activity in Swiss mouse assessed as protection against seizures at 300 mg/kg, ip dosed 0.5 hrs before pentylenetetrazole challenge by subcutaneous pentylenetetrazole seizure test; assay type: functional; summary of the method: as §1
Mus musculus [11] = assay: Anticonvulsant activity in Swiss mouse assessed as protection against seizures at 300 mg/kg, ip dosed 1 hr before pentylenetetrazole challenge by subcutaneous pentylenetetrazole seizure test; assay type: functional; summary of the method: as §1
Mus musculus [12] = assay: Anticonvulsant activity in Swiss mouse assessed as protection against seizures at 300 mg/kg, ip dosed 2 hrs before pentylenetetrazole challenge by subcutaneous pentylenetetrazole seizure test; assay type: functional; summary of the method: as §1
Mus musculus [13] = assay: Anticonvulsant activity in Swiss mouse assessed as protection against seizures at 100 mg/kg, ip dosed 0.25 hrs before pentylenetetrazole challenge by subcutaneous pentylenetetrazole seizure test; assay type: functional; summary of the method: as §1
Mus musculus [14] = assay: Anticonvulsant activity in Swiss mouse assessed as protection against seizures at 100 mg/kg, ip dosed 0.5 hrs before pentylenetetrazole challenge by subcutaneous pentylenetetrazole seizure test; assay type: functional; summary of the method: as §1
Mus musculus [15] = assay: Anticonvulsant activity in Swiss mouse assessed as protection against seizures at 100 mg/kg, ip dosed 1 hr before pentylenetetrazole challenge by subcutaneous pentylenetetrazole seizure test; assay type: functional; summary of the method: as §1
Mus musculus [16] = assay: Anticonvulsant activity in Swiss mouse assessed as protection against seizures at 100 mg/kg, ip dosed 2 hrs before pentylenetetrazole challenge by subcutaneous pentylenetetrazole seizure test; assay type: functional; summary of the method: as §1
Mus musculus [17] = assay: Anticonvulsant activity in Swiss mouse model of 6 Hz psychomotor seizure mode assessed as protection against seizures at 100 mg/kg, ip dosed 0.25 hrs before 6 Hz electrical stimulation by 6 Hz test; assay type: functional; summary of the method: as §1
Mus musculus [18] = assay: Anticonvulsant activity in Swiss mouse model of 6 Hz psychomotor seizure mode assessed as protection against seizures at 100 mg/kg, ip dosed 0.5 hrs before 6 Hz electrical stimulation by 6 Hz test; assay type: functional; summary of the method: as §1
Mus musculus [19] = assay: Anticonvulsant activity in Swiss mouse model of 6 Hz psychomotor seizure mode assessed as protection against seizures at 100 mg/kg, ip dosed 1 hr before 6 Hz electrical stimulation by 6 Hz test; assay type: functional; summary of the method: as §1
Mus musculus [20] = assay: Anticonvulsant activity in Swiss mouse model of 6 Hz psychomotor seizure mode assessed as protection against seizures at 100 mg/kg, ip dosed 2 hrs before 6 Hz electrical stimulation by 6 Hz test; assay type: functional; summary of the method: as §1
Rattus norvegicus [21] = species: Rattus norvegicus; assay: Inhibition of [3H]BTX binding to sodium channel site 2 in rat cerebral cortex synaptosomes at 100 uM incubated for 60 mins by scintillation counting based radioligand displacement assay; assay type: subcellular
Summary of the method: (§2)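 Synaptoneurosomal preparations from rat cerebral cortex were used. The read-out was inhibition of specific [3H]BTX binding to the voltage-sensitive sodium channel (site 2), expressed as % inhibition of control specific binding. Compounds were tested at 1, 10, 100 and 500 μM. Inhibition above 50% was taken as significant.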

Rattus norvegicus [22] = species: Rattus norvegicus; assay: Inhibition of [3H]BTX binding to sodium channel site 2 in rat cerebral cortex synaptosomes at 10 uM incubated for 60 mins by scintillation counting based radioligand displacement assay; assay type: subcellular; summary of the method: as §2
Rattus norvegicus [23] = species: Rattus norvegicus; assay: Inhibition of [3H]BTX binding to sodium channel site 2 in rat cerebral cortex synaptosomes at 1 uM incubated for 60 mins by scintillation counting based radioligand displacement assay; assay type: subcellular; summary of the method: as §2
Mus musculus [24] = assay: Anticonvulsant activity in ip dosed Swiss mouse assessed as protection against seizures measured at 0.25 hrs of time to peak effect by maximal electroshock test; assay type: functional
Summary of the method: (§3)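 Median effective doses (ED50, mg/kg) were determined i.p. in mice at the time of peak effect in the MES, sc PTZ or 6 Hz tests. Only compounds giving at least 50% protection at 100 mg/kg in that test were taken forward.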

Mus musculus [25] = assay: Anticonvulsant activity in ip dosed Swiss mouse assessed as protection against seizures measured at 0.25 hrs of time to peak effect by subcutaneous pentylenetetrazole seizure test; assay type: functional; summary of the method: as §3
Mus musculus [26] = assay: Anticonvulsant activity in ip dosed Swiss mouse assessed as protection against seizures measured at 0.25 hrs of time to peak effect by 6 Hz test by 6 Hz psychomotor seizure test; assay type: functional; summary of the method: as §3
[27] = Toxicity in ip dosed Swiss mouse assessed as induction of motor performance impairment measured within 60 seconds measured at 0.25 hrs of time to peak effect by Chimney test; assay type: organism-based; conditions: in vivo
Summary of the method: (§4)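 Neurotoxicity was measured i.p. in mice by the chimney test for motor impairment. It was given as the median neurotoxic dose (TD50, mg/kg) at the time of peak effect.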

Mus musculus [28] = species: Mus musculus; assay: Protective index, ratio of neurotoxic TD50 in Swiss mouse by Chimney test to anticonvulsant ED50 in Swiss mouse measured at 0.25 hrs of time to peak effect by maximal electroshock test
Summary of the method: (§5)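 Protective index was calculated as TD50 (chimney test, mouse, i.p.) divided by ED50 from the matching MES, sc PTZ or 6 Hz test, both taken at the time of peak effect.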

Mus musculus [29] = assay: Protective index, ratio of neurotoxic TD50 in Swiss mouse by Chimney test to anticonvulsant ED50 in Swiss mouse measured at 0.25 hrs of time to peak effect by subcutaneous pentylenetetrazole seizure test; assay type: functional; summary of the method: as §5
Mus musculus [30] = species: Mus musculus; assay: Protective index, ratio of neurotoxic TD50 in Swiss mouse by Chimney test to anticonvulsant ED50 in Swiss mouse measured at 0.25 hrs of time to peak effect by 6 Hz test by 6 Hz psychomotor seizure test; assay type: functional; summary of the method: as §5
Mus musculus [31] = species: Mus musculus; assay: Protective index, ratio of neurotoxic TD50 in Swiss mouse by Chimney test to anticonvulsant ED50 in Swiss mouse measured at 0.5 hrs of time to peak effect by maximal electroshock test; summary of the method: as §5
Mus musculus [32] = assay: Anticonvulsant activity in ip dosed Swiss mouse assessed as protection against seizures measured at 0.5 hrs of time to peak effect by maximal electroshock test; assay type: functional; summary of the method: as §3
Mus musculus [33] = assay: Anticonvulsant activity in ip dosed Swiss mouse assessed as protection against seizures measured at 0.5 hrs of time to peak effect by subcutaneous pentylenetetrazole seizure test; assay type: functional; summary of the method: as §3
Mus musculus [34] = assay: Anticonvulsant activity in ip dosed Swiss mouse assessed as protection against seizures measured at 0.5 hrs of time to peak effect by 6 Hz test by 6 Hz psychomotor seizure test; assay type: functional; summary of the method: as §3
[35] = Toxicity in ip dosed Swiss mouse assessed as induction of motor performance impairment measured within 60 seconds measured at 0.5 hrs of time to peak effect by Chimney test; assay type: organism-based; conditions: in vivo; summary of the method: as §4
Mus musculus [36] = assay: Protective index, ratio of neurotoxic TD50 in Swiss mouse by Chimney test to anticonvulsant ED50 in Swiss mouse measured at 0.5 hrs of time to peak effect by subcutaneous pentylenetetrazole seizure test; assay type: functional; summary of the method: as §5
Mus musculus [37] = species: Mus musculus; assay: Protective index, ratio of neurotoxic TD50 in Swiss mouse by Chimney test to anticonvulsant ED50 in Swiss mouse measured at 0.5 hrs of time to peak effect by 6 Hz test by 6 Hz psychomotor seizure test; assay type: functional; summary of the method: as §5
Rattus norvegicus [38] = species: Rattus norvegicus; assay: Inhibition of [3H]BTX binding to sodium channel site 2 in rat cerebral cortex synaptosomes at 500 uM incubated for 60 mins by scintillation counting based radioligand displacement assay; assay type: subcellular; summary of the method: as §2

CCC(C(=O)N1CCN(c2cccc(C(F)(F)F)c2)CC1)N1C(=O)CCC1=O (racemic)
Activity (Mus musculus [1]): 75% | Activity (Mus musculus [2]): 50% | Activity (Mus musculus [3]): 100% | Activity (Mus musculus [4]): 50% | Activity (Mus musculus [5]): 75% | Activity (Mus musculus [6]): 50% | Activity (Mus musculus [7]): 0% | Activity (Mus musculus [8]): 0% | Activity (Mus musculus [9]): 100% | Activity (Mus musculus [10]): 75% | Activity (Mus musculus [11]): 75% | Activity (Mus musculus [12]): 75% | Activity (Mus musculus [13]): 50% | Activity (Mus musculus [14]): 75% | Activity (Mus musculus [15]): 25% | Activity (Mus musculus [16]): 25% | Activity (Mus musculus [17]): 100% | Activity (Mus musculus [18]): 100% | Activity (Mus musculus [19]): 75% | Activity (Mus musculus [20]): 50% | inhibition (Rattus norvegicus [21]): 8.8% | inhibition (Rattus norvegicus [22]): 9.5% | inhibition (Rattus norvegicus [23]): 8.4% | ED50 (Mus musculus [24]): 58.9 mg/kg | ED50 (Mus musculus [25]): 83.2 mg/kg | ED50 (Mus musculus [26]): 19.9 mg/kg | TD50 at 0.25 h [27]: 199 mg/kg | Ratio TD50/ED50 (Mus musculus [28]): 3.38 | Ratio TD50/ED50 (Mus musculus [29]): 2.39 | Ratio TD50/ED50 (Mus musculus [30]): 10 | Ratio TD50/ED50 (Mus musculus [31]): 1.88 | ED50 (Mus musculus [32]): 91.7 mg/kg | ED50 (Mus musculus [33]): 78.6 mg/kg | ED50 (Mus musculus [34]): 42.3 mg/kg | TD50 at 0.5 h [35]: 173 mg/kg | Ratio TD50/ED50 (Mus musculus [36]): 2.19 | Ratio TD50/ED50 (Mus musculus [37]): 4.08 | inhibition (Rattus norvegicus [38]): 69.5%
